Bioassay records deposited in PubChem by The Scripps Research Institute Molecular Screening Center.
EBNA-1 inhibitor – EBNA-1 DNA-binding inhibitors, primary screen, biochemical, fluorescence polarization; inhibition, % at 14.8 µM; 0.34% of 300,000 active; AID 1950, 2009; in the data active means inhibition above about 28%
core dimer inh – inhibitors of HCV core protein dimerization, primary screen, biochemical, TR-FRET, high-throughput | TR-FRET GST/Flag-core106 dimerization, 1536-well | inhibition, % at 5 µM | 0.33% of 300,000 active;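 active means inhibition above the mean of all tested compounds plus 3 SD, set per screening campaign, cut at about 45% in these data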
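System: GST/Flag-tagged HCV core106 proteins. Incubation: compound-protein-antibody incubation 4 h at 22.5 °C. Technique: HTRF with 340 nm excitation, 617/671 nm emission. Medium: KF-containing HEPES buffer, pH 7.45, DTT, CHAPS, BSA. Read-out: inhibition (%) from 671 over 617 nm ratio. Also added: Eu(K)-anti-GST 90 ng/mL plus XL665-anti-Flag 1 µg/mL.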
PP1 inh – PP1-alpha phosphatase inhibitors, primary screen, counter-screen for PP5 inhibitor project, biochemical, fluorescence, OMFP substrate, single point | purified PP1alpha | inhibition, % at 6.7 µM | 0.9% of 320,000 active;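 active means inhibition above the mean inhibition of all tested compounds plus 3 SD, computed separately for each screening campaign, cut at about 15% in these data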
PP5 inh – PP5 phosphatase inhibitors, primary screen, biochemical, fluorescence; purified PP5c, OMFP substrate fluorescence; inhibition, % at 6.7 µM; AID 1987, 2009; 0.18% of 320,000 active;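 active means inhibition above the campaign's mean inhibition across all tested compounds plus 3 SD, cut at about 9.5% in these data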;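 further: 0% = DMSO only and 100% = 100 µM cantharidin control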
ZTA counter – ZTA (EBV) inhibition in EBNA-1 counter-screen; ZTA-DNA binding, fluorescence polarization; P03206; 0.15% of 320,000 active; inhibition, % at 11 µM; AID 2234; in the data active means inhibition above about 33%
Target sequence (P03206 whole entry, looked up): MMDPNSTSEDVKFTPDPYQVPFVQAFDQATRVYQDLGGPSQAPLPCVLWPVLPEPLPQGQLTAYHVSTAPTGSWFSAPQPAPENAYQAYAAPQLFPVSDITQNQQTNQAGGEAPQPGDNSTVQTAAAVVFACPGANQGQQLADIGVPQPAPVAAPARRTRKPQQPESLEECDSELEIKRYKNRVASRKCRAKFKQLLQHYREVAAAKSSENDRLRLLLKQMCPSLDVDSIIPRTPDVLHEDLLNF
EBNA-1 inh conf – EBNA-1 DNA-binding inhibitors, retest, confirmation, biochemical, fluorescence polarization, triplicate. shares compounds with EBNA-1 inhibitor. Recombinant EBNA-1 DBD, Cy5-DNA fluorescence polarization. inhibition, % at 14.8 µM. 35% of 830 active. AID 2292, 2010;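 active means mean inhibition across replicates above a set limit taken from the earlier primary screen, cut at about 28% in these data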;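 further: plate controls were EBNA-1 protein with DMSO for no effect and wells lacking EBNA-1 for full effect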
ZTA counter trip – EBV Zta DNA binding inhibitors, counter-screen for EBNA-1 inhibitor project, biochemical, fluorescence polarization, triplicate; shares compounds with EBNA-1 inhibitor; AID 2328, 2010; inhibition, % at 11.1 µM; 830 tested, under 10 active; Zta-ZRE DNA binding, Cy5 fluorescence polarization;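 active means mean inhibition over triplicates above a set limit taken from the primary EBNA-1 screen, cut at about 37% in these data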;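 further: purified full length Zta protein with Cy5 labeled ZRE DNA probe; 0% = Zta with DMSO and 100% = wells lacking Zta protein; inhibitors lower polarization by freeing the labeled DNA probe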
An asterisk follows results filed as active; · = not tested or not shown. Most compounds without a hit are left out; they make up all but 1.7% or so of the library.

SMILES | EBNA-1 inhibitor | core dimer inh | PP1 inh | PP5 inh | ZTA counter | EBNA-1 inh conf | ZTA counter trip
C=CCn1c(=NC(=O)C2COc3ccccc3O2)sc2cc(S(N)(=O)=O)ccc21 (stereo not given) | 31* | 7 | -1 | 2 | 8 | 11 | -10
O=C1N/C(=C\c2ccccc2)C(O)=C1C=NCc1ccccc1 | 33* | -6 | 0 | 2 | -6 | 10 | 9
Cc1cc(C(=O)CSc2nnnn2-c2ccccc2)c(C)n1CC1CCCO1 (stereo not given) | 151* | 9 | 3 | 2 | 0 | 93* | 2
Cc1cccc(NC(=O)CNC(=O)COc2ccc(C(=O)c3ccc(F)cc3)cc2)c1C | 41* | -7 | 0 | -2 | -18 | 6 | -2
CCS(=O)(=O)N1Cc2ccccc2CC1C(=O)Nc1nccs1 (stereo not given) | -10 | 15 | -2 | -6 | -14 | · | ·
Cc1ccc(C(=O)NNC(=O)c2n[nH]c(=O)c3ccccc23)cc1C | · | · | 2 | -2 | -9 | · | ·
COc1cccc(C(=O)NCc2ccc(-c3nc4ccccc4s3)cc2)c1 | 15 | 6 | -1 | -2 | 10 | · | ·
COc1ccc(CNC(=O)CSc2ccc(Br)cc2)cc1OC | -8 | 2 | -1 | 1 | 1 | · | ·
CC(C)NC(=O)C(Sc1ccccc1)c1ccccc1 (stereo not given) | 39* | 2 | -8 | 3 | -6 | 1 | 1
Nc1nc(-c2ccc3c(c2)CCCC3)cs1 | 53* | -1 | 1 | 4 | -17 | 7 | -6
COc1ccc(CCNC(=O)C2CCC(CNS(=O)(=O)c3ccccc3)CC2)cc1OC (stereo not given) | -2 | -2 | -3 | -2 | -17 | · | ·
O=C(/C=C/c1ccc([N+](=O)[O-])cc1)NCCc1ccccc1 | -9 | 0 | -1 | 3 | 5 | · | ·
Cc1ccc2nc(-c3ccc(NC(=O)C(C)N4C(=O)c5ccccc5C4=O)cc3)sc2c1 (stereo not given) | 33* | -20 | 2 | 2 | -5 | 10 | 16
O=C(CSC(=S)N1CCCCC1)Nc1nc(-c2ccccc2)c(-c2ccccc2)o1 | 36* | 12 | 4 | 5 | 26 | 6 | -1
CN1CCN(C2=NC(=O)/C(=C/c3cn[nH]c3-c3ccccc3)S2)CC1 | 8 | -2 | -4 | 1 | -1 | · | ·
CCn1c(O)c(/C=C2\C=Nc3ccccc32)sc1=O | 28* | -17 | -1 | 0 | -7 | 14 | 9
Cc1cc(C)n2nc(SCCCC(=O)c3ccc(F)cc3)nc2n1 | 2 | -1 | -6 | -2 | 8 | · | ·
NS(=O)(=O)c1ccc(CCNC(=O)c2cc(-c3ccccn3)nc3ccc(Br)cc23)cc1 | 43* | 22 | 9 | 3 | -1 | 36* | 3
COC(=O)c1ccc2c(=O)[nH]c(CSc3nc(C)cs3)nc2c1 | -16 | 5 | 4 | 3 | 12 | · | ·
Cc1ccc2[nH]c3c(=O)n(Cc4ccco4)cnc3c2c1 | 51* | 4 | -5 | 1 | 15 | 55* | 4
CCOC(=O)c1ccc(NC(=O)Cn2c(-c3nonc3N)nc3ccccc32)cc1 | 31* | 15 | 4 | 1 | 27 | 32* | 19
CCC(C(=O)OC)n1cnc2scc(-c3ccc(C)c(C)c3)c2c1=O (stereo not given) | -1 | -4 | 4 | 3 | 6 | · | ·
O=C(CSc1nnc(SCc2ccc(Cl)cc2)s1)N/N=C/c1c(Cl)cccc1Cl | 35* | 6 | -1 | 3 | -15 | 0 | -6
CCOc1ccc(N(CC(=O)NCc2ccc(F)cc2)C(=O)CCC(=O)Nc2nccs2)cc1 | -11 | 3 | 1 | 2 | -4 | · | ·
